From ChEMBL document CHEMBL3102839, “Growth inhibitory activity for cancer cell lines of lapachol and its natural and semi-synthetic derivatives” (Bioorg Med Chem Lett, 2014)

Legend:
[1] = system: LoVo; assay: Growth inhibition of human LoVo cells by MTT assay; assay type: functional, cell-based
Method in brief: (§1)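 In vitro MTT colorimetric read-out of growth inhibition. Each compound was run across a six-line human cancer panel chosen for differing resistance to pro-apoptotic stimuli. IC50 was taken as the growth inhibitory concentration. No reference drug was included.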

[2] = system: PC-3; assay: Growth inhibition of human PC3 cells by MTT assay; assay type: functional, cell-based; method in brief: as §1
[3] = system: SK-MEL-28; assay: Growth inhibition of human SK-MEL-28 cells by MTT assay; assay type: functional, cell-based; method in brief: as §1
[4] = Growth inhibition of human Hs683 cells by MTT assay; assay type: functional, cell-based; settings: Hs 683; method in brief: as §1
[5] = Growth inhibition of human U373 cells by MTT assay; assay type: functional, cell-based, U-373MG ATCC; settings: U373 MG; method in brief: as §1
[6] = system: A549; assay: Growth inhibition of human A549 cells by MTT assay; assay type: functional, cell-based; method in brief: as §1
[7] = Chemical stability of the compound in cell culture medium assessed as compound recovery after 72 hrs; assay type: physicochemical; settings: read-out: Drug recovery
[8] = system: Lu1; assay: Growth inhibition of human Lu1 cells; assay type: functional; settings: read-out: ED50 (the source's name)
[9] = Growth inhibition of hTERT expressing human RPE1 cells; assay type: functional, TERT-RPE1; settings: RPE-1, read-out: ED50 (the source's name)
[10] = system: KB; assay: Growth inhibition of human KB cells; assay type: functional; settings: read-out: ED50 (the source's name)
[11] = system: LNCaP; assay: Growth inhibition of human LNCAP cells; assay type: functional; settings: read-out: ED50 (the source's name)
[12] = system: Col2; assay: Growth inhibition of human Col2 cells; assay type: functional; settings: read-out: ED50 (the source's name)

IC50 [1]	IC50 [2]	IC50 [3]	IC50 [6]	remaining at 72 h [7]	EC50 [10]	EC50 [11]	Compound	IC50 [4]	IC50 [5]	EC50 [8]	EC50 [9]	EC50 [12]
> 100 µM	> 100 µM	> 100 µM	58 µM				O=C1C=C(O)C(=O)c2ccccc21 [LAWSONE]	31 µM	> 100 µM			
27 µM	27 µM	18 µM	35 µM	> 95%			CCCCCCCCCCCC(=O)OC1=C(CC=C(C)C)C(=O)c2ccccc2C1=O	18 µM	31 µM			
50 µM	43 µM	50 µM	49 µM	> 95%			CCCCCCCCCCCCCC(=O)OC1=C(CC=C(C)C)C(=O)c2ccccc2C1=O	89 µM	> 100 µM			
> 100 µM	> 100 µM	> 100 µM	> 100 µM				CCCOC1=C(CC=C(C)C)C(=O)c2ccccc2C1=O	> 100 µM	> 100 µM			
22 µM	28 µM	23 µM	26 µM				C=CCOC1=C(CC=C(C)C)C(=O)c2ccccc2C1=O	28 µM	75 µM			
82 µM	> 100 µM	> 100 µM	> 100 µM				O=C1C(O)=C(/C=C/c2ccccc2)C(=O)c2ccccc21	42 µM	> 100 µM			
29 µM	35 µM	33 µM	38 µM	> 95%			CCCCCCCCCCCCCCCC(=O)OC1=C(CC=C(C)C)C(=O)c2ccccc2C1=O	48 µM	54 µM			
57 µM	65 µM	73 µM	59 µM	> 95%			CCCCCCCC/C=C\CCCCCCCC(=O)OC1=C(CC=C(C)C)C(=O)c2ccccc2C1=O	85 µM	84 µM			
32 µM	38 µM	29 µM	33 µM				CC(C)=CCOC1=C(CC=C(C)C)C(=O)c2ccccc2C1=O	41 µM	> 100 µM			
57 µM	42 µM	27 µM	36 µM				COC1=C(CC=C(C)C)C(=O)c2ccccc2C1=O	36 µM	78 µM			
42 µM	91 µM	> 100 µM	> 100 µM				O=C1C(O)=C(Cc2ccccc2)C(=O)c2ccccc21	> 100 µM	> 100 µM			
8 µM	4 µM	13 µM	5 µM	> 95%			CC(=O)OC1=C(CC=C(C)C)C(=O)c2ccccc2C1=O	31 µM	30 µM			
> 100 µM	> 100 µM	> 100 µM	> 100 µM				CCOC1=C(CC=C(C)C)C(=O)c2ccccc2C1=O	> 100 µM	> 100 µM			
> 100 µM	> 100 µM	> 100 µM	> 100 µM	> 95%			CCCCCCCCCCCCCCCCCC(=O)OC1=C(CC=C(C)C)C(=O)c2ccccc2C1=O	> 100 µM	> 100 µM			
7 µM	12 µM	28 µM	12 µM				CC(C)=CCC/C(C)=C/CC1=C(O)C(=O)c2ccccc2C1=O	11 µM	48 µM			
25 µM	27 µM	31 µM	34 µM		12.2 µM	12.2 µM	CC(C)=CCC1=C(Cl)C(=O)c2ccccc2C1=O	33 µM	26 µM	12.2 µM	12.2 µM	12.2 µM

Compound	IC50 [1]	IC50 [2]	IC50 [3]	IC50 [6]	remaining at 72 h [7]	EC50 [10]	EC50 [11]	IC50 [4]	IC50 [5]	EC50 [8]	EC50 [9]	EC50 [12]
CC(C)=CCC1=C(O)C(=O)c2ccccc2C1=O [LAPACHOL]	9 µM	4 µM	8 µM	8 µM				11 µM	8 µM			
